Tested on: Fibroblast
Experiment: Multiplex assay against human fibroblast
Format: toxicity, cell-based
How it was run: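 Per cents of healthy-nucleus cells form the tubulin, mitochondrial-mass and membrane-permeability phenotype values. Live cells were stained at seeding with Hoechst33342, BioTracker Green Microtubule Cytoskeleton Dye, MitoTracker Red and Annexin V Alexa Fluor 680. After compound addition they were imaged on a CQ1 microscope at 37°C and 5% CO2, and CellPathfinder machine-learning gating split them into Hoechst high-intensity objects or normal cells, normal cells into healthy, pyknosed or fragmented nuclei, and pyknosed cells into mitotic or apoptotic.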

[1] = 12 h, 1 µM, compound concentration 1 uM, replicate 1
[2] = 12 h, 1 µM, compound concentration 1 uM, replicate 2
[3] = 12 h, 10 µM, compound concentration 10 uM, replicate 1
[4] = 12 h, 10 µM, compound concentration 10 uM, replicate 2
[5] = 24 h, 1 µM, compound concentration 1 uM, replicate 1
[6] = 24 h, 1 µM, compound concentration 1 uM, replicate 2
[7] = 24 h, 10 µM, compound concentration 10 uM, replicate 1
[8] = 24 h, 10 µM, compound concentration 10 uM, replicate 2
[9] = 48 h, 1 µM, compound concentration 1 uM, replicate 1
[10] = 48 h, 1 µM, compound concentration 1 uM, replicate 2
[11] = 48 h, 10 µM, compound concentration 10 uM, replicate 1
[12] = 48 h, 10 µM, compound concentration 10 uM, replicate 2

For `CCCn1c(=O)c2[nH]c(C34CC5CC(CC3C5)C4)nc2n(CCC)c1=O` [ROLOFYLLINE], the “Population Apoptotic (%)” value [1] was 67%, the “Population Fragmented Nuclei (%)” value [1] was 13% and the “Population Healthy Nuclei (%)” value [1] was 55%. For the same molecule, the “Population Hoechst High Intensity Objects (%)” value [1] was 9%, the “Population Membrane Permeable-Phenotype (%)” value [1] was 24% and the “Population Mitochondria Different-Phenotype (%)” value [1] was 10%. For the same molecule, the “Population Mitotic Cells (%)” value [1] was 32%, the “Population Normal (%)” value [1] was 90% and the “Population Pyknosed Nuclei (%)” value [1] was 31%. The “Population Tubulin-Different-Phenotype (%)” value [1] was 63%, the “Total Cell Count” value [1] was 98 and the “Population Apoptotic (%)” value [2] was 71%. The “Population Fragmented Nuclei (%)” value [2] was 4%, the “Population Healthy Nuclei (%)” value [2] was 88% and the “Population Hoechst High Intensity Objects (%)” value [2] was 3%. For the same molecule, the “Population Membrane Permeable-Phenotype (%)” value [2] was 12%, the “Population Mitochondria Different-Phenotype (%)” value [2] was 15% and the “Population Mitotic Cells (%)” value [2] was 28%. For the same molecule, the “Population Normal (%)” value [2] was 96%, the “Population Pyknosed Nuclei (%)” value [2] was 7% and the “Population Tubulin-Different-Phenotype (%)” value [2] was 20%. The “Total Cell Count” value [2] was 81, the “Population Apoptotic (%)” value [3] was 46% and the “Population Fragmented Nuclei (%)” value [3] was 13%. The “Population Healthy Nuclei (%)” value [3] was 42%, the “Population Hoechst High Intensity Objects (%)” value [3] was 13% and the “Population Membrane Permeable-Phenotype (%)” value [3] was 23%. For the same molecule, the “Population Mitochondria Different-Phenotype (%)” value [3] was 37%, the “Population Mitotic Cells (%)” value [3] was 53% and the “Population Normal (%)” value [3] was 86%. For the same molecule, the “Population Pyknosed Nuclei (%)” value [3] was 43%, the “Population Tubulin-Different-Phenotype (%)” value [3] was 88% and the “Total Cell Count” value [3] was 137. The “Population Apoptotic (%)” value [4] was 55%, the “Population Healthy Nuclei (%)” value [4] was 74% and the “Population Hoechst High Intensity Objects (%)” value [4] was 3%. For the same molecule, the “Population Membrane Permeable-Phenotype (%)” value [4] was 46%, the “Population Mitochondria Different-Phenotype (%)” value [4] was 73% and the “Population Mitotic Cells (%)” value [4] was 44%. The “Population Normal (%)” value [4] was 96%, the “Population Pyknosed Nuclei (%)” value [4] was 12% and the “Population Tubulin-Different-Phenotype (%)” value [4] was 100%. For the same molecule, the “Total Cell Count” value [4] was 99, the “Population Apoptotic (%)” value [5] was 31% and the “Population Fragmented Nuclei (%)” value [5] was 20%. The “Population Healthy Nuclei (%)” value [5] was 56%, the “Population Hoechst High Intensity Objects (%)” value [5] was 13% and the “Population Membrane Permeable-Phenotype (%)” value [5] was 39%. For the same molecule, the “Population Mitochondria Different-Phenotype (%)” value [5] was 9%, the “Population Mitotic Cells (%)” value [5] was 68% and the “Population Normal (%)” value [5] was 86%. The “Population Pyknosed Nuclei (%)” value [5] was 23%, the “Population Tubulin-Different-Phenotype (%)” value [5] was 73% and the “Total Cell Count” value [5] was 109. The “Population Apoptotic (%)” value [6] was 40%, the “Population Fragmented Nuclei (%)” value [6] was 7% and the “Population Healthy Nuclei (%)” value [6] was 88%. The “Population Hoechst High Intensity Objects (%)” value [6] was 5%, the “Population Membrane Permeable-Phenotype (%)” value [6] was 6% and the “Population Mitochondria Different-Phenotype (%)” value [6] was 11%. The “Population Mitotic Cells (%)” value [6] was 60%, the “Population Normal (%)” value [6] was 94% and the “Population Pyknosed Nuclei (%)” value [6] was 4%. The “Population Tubulin-Different-Phenotype (%)” value [6] was 15%, the “Total Cell Count” value [6] was 83 and the “Population Apoptotic (%)” value [7] was 36%. For the same molecule, the “Population Fragmented Nuclei (%)” value [7] was 17%, the “Population Healthy Nuclei (%)” value [7] was 43% and the “Population Hoechst High Intensity Objects (%)” value [7] was 13%. For the same molecule, the “Population Membrane Permeable-Phenotype (%)” value [7] was 31%, the “Population Mitochondria Different-Phenotype (%)” value [7] was 39% and the “Population Mitotic Cells (%)” value [7] was 63%. The “Population Normal (%)” value [7] was 86%, the “Population Pyknosed Nuclei (%)” value [7] was 39% and the “Population Tubulin-Different-Phenotype (%)” value [7] was 87%. For the same molecule, the “Total Cell Count” value [7] was 128, the “Population Apoptotic (%)” value [8] was 56% and the “Population Fragmented Nuclei (%)” value [8] was 9%. The “Population Healthy Nuclei (%)” value [8] was 58%, the “Population Hoechst High Intensity Objects (%)” value [8] was 5% and the “Population Membrane Permeable-Phenotype (%)” value [8] was 41%. The “Population Mitochondria Different-Phenotype (%)” value [8] was 81%, the “Population Mitotic Cells (%)” value [8] was 43% and the “Population Normal (%)” value [8] was 94%. For the same molecule, the “Population Pyknosed Nuclei (%)” value [8] was 31%, the “Population Tubulin-Different-Phenotype (%)” value [8] was 100% and the “Total Cell Count” value [8] was 120. The “Population Apoptotic (%)” value [9] was 31%, the “Population Fragmented Nuclei (%)” value [9] was 28% and the “Population Healthy Nuclei (%)” value [9] was 55%. The “Population Hoechst High Intensity Objects (%)” value [9] was 14%, the “Population Membrane Permeable-Phenotype (%)” value [9] was 23% and the “Population Mitochondria Different-Phenotype (%)” value [9] was 3%. The “Population Mitotic Cells (%)” value [9] was 68%, the “Population Normal (%)” value [9] was 85% and the “Population Pyknosed Nuclei (%)” value [9] was 15%. The “Population Tubulin-Different-Phenotype (%)” value [9] was 58%, the “Total Cell Count” value [9] was 118 and the “Population Apoptotic (%)” value [10] was 0%. The “Population Fragmented Nuclei (%)” value [10] was 25%, the “Population Healthy Nuclei (%)” value [10] was 73% and the “Population Hoechst High Intensity Objects (%)” value [10] was 13%. For the same molecule, the “Population Membrane Permeable-Phenotype (%)” value [10] was 34%, the “Population Mitochondria Different-Phenotype (%)” value [10] was 5% and the “Population Mitotic Cells (%)” value [10] was 100%. For the same molecule, the “Population Normal (%)” value [10] was 86%, the “Population Pyknosed Nuclei (%)” value [10] was 1% and the “Population Tubulin-Different-Phenotype (%)” value [10] was 70%. The “Total Cell Count” value [10] was 87, the “Population Apoptotic (%)” value [11] was 62% and the “Population Fragmented Nuclei (%)” value [11] was 31%. The “Population Healthy Nuclei (%)” value [11] was 46%, the “Population Hoechst High Intensity Objects (%)” value [11] was 17% and the “Population Membrane Permeable-Phenotype (%)” value [11] was 26%. For the same molecule, the “Population Mitochondria Different-Phenotype (%)” value [11] was 51%, the “Population Mitotic Cells (%)” value [11] was 37% and the “Population Normal (%)” value [11] was 82%. The “Population Pyknosed Nuclei (%)” value [11] was 21%, the “Population Tubulin-Different-Phenotype (%)” value [11] was 86% and the “Total Cell Count” value [11] was 134. The “Population Apoptotic (%)” value [12] was 50%, the “Population Fragmented Nuclei (%)” value [12] was 37% and the “Population Healthy Nuclei (%)” value [12] was 57%. The “Population Hoechst High Intensity Objects (%)” value [12] was 50%, the “Population Membrane Permeable-Phenotype (%)” value [12] was 21% and the “Population Mitochondria Different-Phenotype (%)” value [12] was 34%. For the same molecule, the “Population Mitotic Cells (%)” value [12] was 50%, the “Population Normal (%)” value [12] was 50% and the “Population Pyknosed Nuclei (%)” value [12] was 5%. For the same molecule, the “Population Tubulin-Different-Phenotype (%)” value [12] was 82% and the “Total Cell Count” value [12] was 160.

Source: ChEMBL document CHEMBL4689842, “EUbOPEN Chemogenomics Library wave 1” (2021)
